Data: ChEMBL document CHEMBL5724801, “EUbOPEN Chemogenomics Library - Multiplex” (2024)
Values joined by “and” are separate entries in the source; they are usually repeats but may differ in a detail not shown here. Identical values can stand only once.

Test system: HEK-293T
Test: Multiplex assay against HEK293T
Type: toxicity, cell-based
Details: human
Method in brief: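 Per cents of healthy-nucleus cells form the tubulin, mitochondrial-mass and membrane-permeability phenotype values. Live cells were stained at seeding with Hoechst33342, BioTracker Green Microtubule Cytoskeleton Dye, MitoTracker Red and Annexin V Alexa Fluor 680. After compound addition they were imaged on a CQ1 microscope at 37°C and 5% CO2, and CellPathfinder machine-learning gating split them into Hoechst high-intensity objects or normal cells, normal cells into healthy, pyknosed or fragmented nuclei, and pyknosed cells into mitotic or apoptotic.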

[1] = 12 h, 1 µM, compound concentration 1 uM
[2] = 12 h, 10 µM, compound concentration 10 uM
[3] = 24 h, 1 µM, compound concentration 1 uM
[4] = 24 h, 10 µM, compound concentration 10 uM
[5] = 48 h, 1 µM, compound concentration 1 uM
[6] = 48 h, 10 µM, compound concentration 10 uM

CCCCC(=O)N(Cc1ccc(-c2ccccc2-c2nnn[nH]2)cc1)[C@H](C(=O)O)C(C)C
Population Apoptotic (%) [1]: 44% and 40%
Population Fragmented Nuclei (%) [1]: 7% and 6%
Population Healthy Nuclei (%) [1]: 80% and 74%
Population Hoechst High Intensity Objects (%) [1]: 9% and 11%
Population Membrane Permeable-Phenotype (%) [1]: 0%
Population Mitochondria Different-Phenotype (%) [1]: 36% and 49%
Population Mitotic Cells (%) [1]: 55% and 59%
Population Normal (%) [1]: 90% and 88%
Population Pyknosed Nuclei (%) [1]: 12% and 18%
Population Tubulin-Different-Phenotype (%) [1]: 16% and 21%
Total Cell Count [1]: 469 and 290
Population Apoptotic (%) [2]: 21% and 51%
Population Fragmented Nuclei (%) [2]: 7% and 5%
Population Healthy Nuclei (%) [2]: 83% and 81%
Population Hoechst High Intensity Objects (%) [2]: 5% and 10%
Population Membrane Permeable-Phenotype (%) [2]: 0%
Population Mitochondria Different-Phenotype (%) [2]: 30% and 63%
Population Mitotic Cells (%) [2]: 78% and 48%
Population Normal (%) [2]: 94% and 89%
Population Pyknosed Nuclei (%) [2]: 8% and 13%
Population Tubulin-Different-Phenotype (%) [2]: 19%
Total Cell Count [2]: 507 and 310
Population Apoptotic (%) [3]: 30% and 32%
Population Fragmented Nuclei (%) [3]: 11% and 9%
Population Healthy Nuclei (%) [3]: 78% and 82%
Population Hoechst High Intensity Objects (%) [3]: 5% and 6%
Population Membrane Permeable-Phenotype (%) [3]: 0%
Population Mitochondria Different-Phenotype (%) [3]: 21% and 26%
Population Mitotic Cells (%) [3]: 70% and 67%
Population Normal (%) [3]: 94% and 93%
Population Pyknosed Nuclei (%) [3]: 10% and 8%
Population Tubulin-Different-Phenotype (%) [3]: 12%
Total Cell Count [3]: 630 and 429
Population Apoptotic (%) [4]: 20% and 35%
Population Fragmented Nuclei (%) [4]: 9%
Population Healthy Nuclei (%) [4]: 82%
Population Hoechst High Intensity Objects (%) [4]: 5% and 7%
Population Membrane Permeable-Phenotype (%) [4]: 0%
Population Mitochondria Different-Phenotype (%) [4]: 19% and 30%
Population Mitotic Cells (%) [4]: 79% and 64%
Population Normal (%) [4]: 94% and 92%
Population Pyknosed Nuclei (%) [4]: 7%
Population Tubulin-Different-Phenotype (%) [4]: 11% and 13%
Total Cell Count [4]: 663 and 420
Population Apoptotic (%) [5]: 18% and 19%
Population Fragmented Nuclei (%) [5]: 13% and 14%
Population Healthy Nuclei (%) [5]: 80% and 79%
Population Hoechst High Intensity Objects (%) [5]: 2% and 3%
Population Membrane Permeable-Phenotype (%) [5]: 1% and 0%
Population Mitochondria Different-Phenotype (%) [5]: 12% and 16%
Population Mitotic Cells (%) [5]: 81% and 80%
Population Normal (%) [5]: 97% and 96%
Population Pyknosed Nuclei (%) [5]: 5% and 6%
Population Tubulin-Different-Phenotype (%) [5]: 7% and 9%
Total Cell Count [5]: 1024 and 653
Population Apoptotic (%) [6]: 14% and 15%
Population Fragmented Nuclei (%) [6]: 14%
Population Healthy Nuclei (%) [6]: 81% and 78%
Population Hoechst High Intensity Objects (%) [6]: 1% and 2%
Population Membrane Permeable-Phenotype (%) [6]: 2% and 0%
Population Mitochondria Different-Phenotype (%) [6]: 8% and 17%
Population Mitotic Cells (%) [6]: 85% and 84%
Population Normal (%) [6]: 98% and 97%
Population Pyknosed Nuclei (%) [6]: 3% and 7%
Population Tubulin-Different-Phenotype (%) [6]: 8%
Total Cell Count [6]: 1205 and 623

CC(F)(F)CN1CCOc2c(nn(-c3ccccc3Cl)c2-c2ccc(Cl)cc2)C1=O
Population Apoptotic (%) [1]: 29% and 64%
Population Healthy Nuclei (%) [1]: 77% and 78%
Population Membrane Permeable-Phenotype (%) [1]: 0%
Population Mitochondria Different-Phenotype (%) [1]: 43% and 53%
Population Mitotic Cells (%) [1]: 70% and 35%
Population Normal (%) [1]: 93% and 91%
Population Pyknosed Nuclei (%) [1]: 12% and 16%
Total Cell Count [1]: 397 and 369
Population Apoptotic (%) [2]: 57% and 43%
Population Healthy Nuclei (%) [2]: 73% and 75%
Population Membrane Permeable-Phenotype (%) [2]: 0%
Population Mitochondria Different-Phenotype (%) [2]: 78% and 84%
Population Mitotic Cells (%) [2]: 42% and 56%
Population Normal (%) [2]: 89% and 94%
Population Pyknosed Nuclei (%) [2]: 22% and 18%
Total Cell Count [2]: 384 and 397
Population Apoptotic (%) [3]: 25% and 43%
Population Healthy Nuclei (%) [3]: 79% and 84%
Population Membrane Permeable-Phenotype (%) [3]: 0%
Population Mitochondria Different-Phenotype (%) [3]: 22% and 31%
Population Mitotic Cells (%) [3]: 74% and 56%
Population Normal (%) [3]: 97% and 93%
Population Pyknosed Nuclei (%) [3]: 11% and 8%
Total Cell Count [3]: 568 and 478
Population Apoptotic (%) [4]: 57% and 41%
Population Healthy Nuclei (%) [4]: 76% and 80%
Population Membrane Permeable-Phenotype (%) [4]: 0%
Population Mitochondria Different-Phenotype (%) [4]: 71% and 79%
Population Mitotic Cells (%) [4]: 42% and 58%
Population Normal (%) [4]: 92% and 94%
Population Pyknosed Nuclei (%) [4]: 15%
Population Tubulin-Different-Phenotype (%) [4]: 50%
Total Cell Count [4]: 450 and 477
Population Apoptotic (%) [5]: 22% and 25%
Population Healthy Nuclei (%) [5]: 77% and 79%
Population Membrane Permeable-Phenotype (%) [5]: 1%
Population Mitochondria Different-Phenotype (%) [5]: 14% and 23%
Population Mitotic Cells (%) [5]: 77% and 74%
Population Normal (%) [5]: 99% and 97%
Population Pyknosed Nuclei (%) [5]: 7%
Population Tubulin-Different-Phenotype (%) [5]: 8%
Total Cell Count [5]: 1015 and 734
Population Apoptotic (%) [6]: 55% and 35%
Population Healthy Nuclei (%) [6]: 74% and 78%
Population Membrane Permeable-Phenotype (%) [6]: 0%
Population Mitochondria Different-Phenotype (%) [6]: 62% and 68%
Population Mitotic Cells (%) [6]: 44% and 65%
Population Normal (%) [6]: 93%
Population Pyknosed Nuclei (%) [6]: 11%
Total Cell Count [6]: 540 and 558
